Source: ChEMBL document CHEMBL3608271, “New phenolic compounds from the seeds of Nigella glandulifera and their inhibitory activities against human cancer cells” (Bioorg Med Chem Lett, 2015)
pIC50: −log10 of the molar value.

Assays:
Format in all cases: functional, cell-based
[1] = Cytotoxicity against human Bel7402 cells after 72 hrs by MTT assay; conditions: Bel-7402, 72 h
How it was run: (§1)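 Cells seeded in 96-well plates and grown 24 h at 37 °C, 5% CO2, then exposed to test compound at five concentrations for 72 h. MTT (0.5 mg/mL in PBS) added, 4 h at 37 °C. Medium replaced with DMSO, shaken 3 min to dissolve formazan, optical density read at 544 nm. 5-Fluorouracil as positive control.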

[2] = Cytotoxicity against human HCT8 cells after 72 hrs by MTT assay; conditions: HCT-8, 72 h; how it was run: as §1
[3] = test system: A549; experiment: Cytotoxicity against human A549 cells after 72 hrs by MTT assay; conditions: A549, 72 h; how it was run: as §1
[4] = test system: HepG2; experiment: Cytotoxicity against human HepG2 cells after 72 hrs by MTT assay; conditions: HepG2, 72 h; how it was run: as §1

Compound	pIC50 [1]	pIC50 [2]	pIC50 [3]	pIC50 [4]
CC(C)(O)CCc1c(O)cc(CO)cc1O	< 4.40	< 4.40	< 4.40	4.75
CC(C)=CCc1c(O)cc(CO)cc1O	5.11	4.94	4.70	4.80
CC1(C)C=Cc2c(O)cc(CO)cc2O1	< 4.40	< 4.40	4.44	4.76
CC1(C)C=Cc2c(cc3c(c2O)C(=O)OC3)O1	< 4.40	4.62	< 4.40	4.43
O=c1[nH]cc(F)c(=O)[nH]1 [FLUOROURACIL]	5.00	5.20	4.85	4.78
